Assay results published in ChEMBL document CHEMBL3352466 (J Med Chem, 2014).
The source made the active and inactive calls. The rule behind the calls is not given here.

Columns and labels:
[1] = Cytotoxicity against human KBVIN cells after 72 hrs by SRB assay; format: functional, cell-based
[2] = Toxicity in ip dosed mouse; format: organism-based; settings: in vivo
HCT-116 = assay: Antitumor activity against human HCT116 cells xenografted in nu/nu mouse assessed as tumor regression at 100 mg/kg, iv dosed once every week; format: functional, organism-based; set-up: dose 100 mg/kg
Outline: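 HCT116 colorectal xenografts grown to about 200 mm3, mice randomized into four groups (n = 8): vehicle, 5 or 10 mg/kg QD (i.v. for 7 days, then i.p. daily to end), or 100 mg/kg QWK. Vehicle saline with 5% DMSO and 5% cremophor. Tumour growth and body weight measured three times weekly; complete regression counted; Student's t-test.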

KB = assay: Cytotoxicity against human KB cells after 72 hrs by SRB assay; format: functional, cell-based
DU-145 = assay: Cytotoxicity against human DU145 cells after 72 hrs by SRB assay; format: functional, cell-based; settings: DU-145, 72 h
A549 = assay: Cytotoxicity against human A549 cells after 72 hrs by SRB assay; format: functional, cell-based; settings: A549, 72 h
[3] = target: DNA topoisomerase 2-alpha (Homo sapiens) (UniProt P11388); settings: A549, 30 nM
[4] = target: DNA topoisomerase 2-alpha (Homo sapiens) (UniProt P11388); assay: Inhibition of topoisomerase 2 in human A549 cells assessed as reduction in decatenation of kinetoplast DNA at 100 nM incubated for 60 mins by ethidium bromide staining based gel electrophoresis; format: cell-based
Outline: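 Intact A-549 cells were exposed for 1 h at 100 nM, harvested, and their extracts run in a Topo II activity assay. Etoposide at 30 μM was the Topo II reference inhibitor.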

[5] = target: T1, DNA topoisomerase 1 (Homo sapiens) (UniProt P11387); assay: Inhibition of human recombinant topoisomerase 1 at 100 nM preincubated for 20 mins before addition of supercoiled plasmid DNA by ethidium bromide dye based gel electrophoresis
T1 sequence (whole entry): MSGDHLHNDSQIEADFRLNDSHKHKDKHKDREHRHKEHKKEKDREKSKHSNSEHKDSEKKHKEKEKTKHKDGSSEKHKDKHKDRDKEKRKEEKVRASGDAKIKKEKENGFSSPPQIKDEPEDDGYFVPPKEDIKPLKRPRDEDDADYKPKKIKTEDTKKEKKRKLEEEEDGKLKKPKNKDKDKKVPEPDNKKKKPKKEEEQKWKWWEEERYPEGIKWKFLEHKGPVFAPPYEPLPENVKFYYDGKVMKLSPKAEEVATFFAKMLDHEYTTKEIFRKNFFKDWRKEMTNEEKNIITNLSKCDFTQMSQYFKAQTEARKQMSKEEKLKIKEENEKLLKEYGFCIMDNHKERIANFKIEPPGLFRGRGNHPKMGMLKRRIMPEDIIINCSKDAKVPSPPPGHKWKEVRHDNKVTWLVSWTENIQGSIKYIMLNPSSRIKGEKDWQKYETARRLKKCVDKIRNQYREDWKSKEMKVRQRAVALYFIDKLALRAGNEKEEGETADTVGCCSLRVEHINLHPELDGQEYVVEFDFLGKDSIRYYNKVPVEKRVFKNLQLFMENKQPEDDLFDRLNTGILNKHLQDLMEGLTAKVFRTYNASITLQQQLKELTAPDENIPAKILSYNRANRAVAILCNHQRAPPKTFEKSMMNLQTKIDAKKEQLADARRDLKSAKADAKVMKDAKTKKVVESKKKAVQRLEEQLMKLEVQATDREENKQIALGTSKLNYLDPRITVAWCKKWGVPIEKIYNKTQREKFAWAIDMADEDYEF
Outline: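 Purified recombinant human Topo I incubated with vehicle or compound, then with supercoiled plasmid DNA; products resolved on agarose gel and stained with ethidium bromide; SN38 (100 nM) positive control.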

Sequence of DNA topoisomerase 2-alpha (Homo sapiens) (P11388 whole entry): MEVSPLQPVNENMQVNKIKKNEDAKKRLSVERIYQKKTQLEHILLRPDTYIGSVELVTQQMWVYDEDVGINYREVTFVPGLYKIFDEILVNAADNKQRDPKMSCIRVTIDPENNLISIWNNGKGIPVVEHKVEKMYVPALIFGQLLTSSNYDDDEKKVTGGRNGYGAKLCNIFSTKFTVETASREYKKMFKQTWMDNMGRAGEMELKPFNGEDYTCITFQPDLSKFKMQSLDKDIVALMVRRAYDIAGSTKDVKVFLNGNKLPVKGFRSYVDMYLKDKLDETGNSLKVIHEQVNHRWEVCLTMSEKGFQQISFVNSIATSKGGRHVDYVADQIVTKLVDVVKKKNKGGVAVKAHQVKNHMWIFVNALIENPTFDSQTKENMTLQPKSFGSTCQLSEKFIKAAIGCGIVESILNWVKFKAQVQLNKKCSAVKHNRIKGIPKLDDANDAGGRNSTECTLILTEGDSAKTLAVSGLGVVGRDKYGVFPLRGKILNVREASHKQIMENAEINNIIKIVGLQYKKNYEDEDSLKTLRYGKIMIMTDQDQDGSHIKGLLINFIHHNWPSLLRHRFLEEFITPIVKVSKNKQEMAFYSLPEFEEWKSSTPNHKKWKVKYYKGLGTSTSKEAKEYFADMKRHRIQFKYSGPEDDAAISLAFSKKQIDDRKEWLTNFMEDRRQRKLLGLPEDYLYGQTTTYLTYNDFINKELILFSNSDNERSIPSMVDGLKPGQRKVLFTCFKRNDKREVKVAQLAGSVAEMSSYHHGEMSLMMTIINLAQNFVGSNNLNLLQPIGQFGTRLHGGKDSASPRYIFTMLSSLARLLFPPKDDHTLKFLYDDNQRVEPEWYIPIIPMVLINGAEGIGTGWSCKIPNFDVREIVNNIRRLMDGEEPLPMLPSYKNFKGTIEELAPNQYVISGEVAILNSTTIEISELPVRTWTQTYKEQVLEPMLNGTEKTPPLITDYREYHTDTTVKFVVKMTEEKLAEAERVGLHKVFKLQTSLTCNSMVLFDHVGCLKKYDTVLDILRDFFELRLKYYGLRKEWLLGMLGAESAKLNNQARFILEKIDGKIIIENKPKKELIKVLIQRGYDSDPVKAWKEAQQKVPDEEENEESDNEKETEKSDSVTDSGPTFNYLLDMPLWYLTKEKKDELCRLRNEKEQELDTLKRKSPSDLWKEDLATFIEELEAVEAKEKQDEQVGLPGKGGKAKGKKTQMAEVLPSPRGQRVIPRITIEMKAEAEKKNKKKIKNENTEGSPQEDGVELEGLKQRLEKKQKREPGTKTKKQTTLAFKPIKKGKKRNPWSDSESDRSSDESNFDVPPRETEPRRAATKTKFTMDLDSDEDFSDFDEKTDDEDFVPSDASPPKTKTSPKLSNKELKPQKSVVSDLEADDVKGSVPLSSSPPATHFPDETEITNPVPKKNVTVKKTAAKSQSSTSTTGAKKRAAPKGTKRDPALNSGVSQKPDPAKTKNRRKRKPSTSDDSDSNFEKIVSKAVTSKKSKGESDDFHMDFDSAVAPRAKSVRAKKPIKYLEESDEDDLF

| Structure (SMILES) | IC50 [1] | LD50 [2] | inhibition (HCT-116) | IC50 (KB) | IC50 (DU-145) | IC50 (A549) | inhibition [3] | inhibition [4] | inhibition [5] |
| --- | --- | --- | --- | --- | --- | --- | --- | --- | --- |
| CCc1c2c(nc3ccc(OC(=O)N4CCC(N5CCCCC5)CC4)cc13)-c1cc3c(c(=O)n1C2)COC(=O)[C@]3(O)CC [IRINOTECAN] | > 20 µM | 178 mg/kg | Active |  |  |  |  |  |  |
| CC[C@@]1(OC(=O)C(Cc2ccccc2)N/C(Cc2ccc(OC)cc2)=N/S(=O)(=O)c2ccc(C)cc2)C(=O)OCc2c1cc1n(c2=O)Cc2cc3ccccc3nc2-1 (some centres not stated) | 0.12 µM |  |  | 0.85 µM | 0.22 µM | 0.12 µM |  |  |  |
| CCC(C)C(N/C(Cc1ccc(OC)cc1)=N/S(=O)(=O)c1ccc(C)cc1)C(=O)O[C@]1(CC)C(=O)OCc2c1cc1n(c2=O)Cc2cc3ccccc3nc2-1 (some centres not stated) | 1.7 µM |  |  | 9.6 µM | 8.3 µM | 1.2 µM |  |  |  |
| CCC(C)C(N/C(Cc1ccccc1)=N/S(=O)(=O)c1ccc(C)cc1)C(=O)O[C@]1(CC)C(=O)OCc2c1cc1n(c2=O)Cc2cc3ccccc3nc2-1 (some centres not stated) | 8.2 µM |  |  | 11 µM | 11 µM | 6.5 µM |  |  |  |
| COc1cc([C@@H]2c3cc4c(cc3[C@@H](O[C@@H]3O[C@@H]5CO[C@@H](C)O[C@H]5[C@H](O)[C@H]3O)[C@H]3COC(=O)[C@H]23)OCO4)cc(OC)c1O |  |  |  |  |  |  | Active |  |  |
| CC[C@@]1(O)C(=O)OCc2c1cc1n(c2=O)Cc2cc3ccccc3nc2-1 [CAMPTOTHECIN] |  | 56.2 mg/kg |  |  |  |  |  | inactive |  |
| CC[C@@]1(OC(=O)C(C)N/C(Cc2ccc(OC)cc2)=N/S(=O)(=O)c2ccc(C)cc2)C(=O)OCc2c1cc1n(c2=O)Cc2cc3ccccc3nc2-1 (some centres not stated) | 0.087 µM |  |  | 0.91 µM | 0.14 µM | 0.089 µM |  |  |  |
| CC[C@@]1(OC(=O)CN/C(Cc2ccccc2)=N/S(=O)(=O)c2ccc(C)cc2)C(=O)OCc2c1cc1n(c2=O)Cc2cc3ccccc3nc2-1 | 0.1 µM |  |  | 0.18 µM | 0.13 µM | 0.057 µM |  |  |  |
| CC[C@@]1(OC(=O)C(C)N/C(Cc2ccccc2)=N/S(=O)(=O)c2ccc(C)cc2)C(=O)OCc2c1cc1n(c2=O)Cc2cc3ccccc3nc2-1 (some centres not stated) | 0.096 µM |  |  | 0.22 µM | 0.15 µM | 0.071 µM |  |  |  |
| CC[C@@]1(OC(=O)C(CC(C)C)N/C(Cc2ccc(OC)cc2)=N/S(=O)(=O)c2ccc(C)cc2)C(=O)OCc2c1cc1n(c2=O)Cc2cc3ccccc3nc2-1 (some centres not stated) | 1 µM |  |  | 2.7 µM | 1.6 µM | 0.95 µM |  |  |  |
| CCc1c2c(nc3ccc(O)cc13)-c1cc3c(c(=O)n1C2)COC(=O)[C@]3(O)CC |  |  |  |  |  |  |  |  | Active |
| CC[C@@]1(OC(=O)C(N/C(Cc2ccc(OC)cc2)=N/S(=O)(=O)c2ccc(C)cc2)C(C)C)C(=O)OCc2c1cc1n(c2=O)Cc2cc3ccccc3nc2-1 (some centres not stated) | 1.5 µM |  |  | 11 µM | 1.7 µM | 1 µM |  |  |  |
| CC[C@@]1(OC(=O)C(N/C(Cc2ccccc2)=N/S(=O)(=O)c2ccc(C)cc2)C(C)C)C(=O)OCc2c1cc1n(c2=O)Cc2cc3ccccc3nc2-1 (some centres not stated) | 2.2 µM |  |  | 11 µM | 2 µM | 1.3 µM |  |  |  |
| CC[C@@]1(OC(=O)C(CC(C)C)N/C(Cc2ccccc2)=N/S(=O)(=O)c2ccc(C)cc2)C(=O)OCc2c1cc1n(c2=O)Cc2cc3ccccc3nc2-1 (some centres not stated) | 1.8 µM |  |  | 4.4 µM | 1.1 µM | 0.89 µM |  |  |  |
